# According to ChEMBL document CHEMBL4017489, “Design, Synthesis, and Evaluation of New Selective NM23-H2 Binders as c-MYC Transcription Inhibitors via Disruption of the NM23-H2/G-Quadruplex Interaction” (J Med Chem, 2017):
# Active and inactive are the calls of the source. No cut-off for these calls is given here.
# Experiments:
# [1] = biological target: T1, Nucleoside diphosphate kinase B (Homo sapiens, UniProt P22392); test: Binding affinity to NM23-H2 in human SiHa cells assessed as decrease in NM23-H2 to c-myc G-quadruplex DNA interaction after 9 hrs by Chromatin immunoprecipitation assay; assay type: cell-based
# Method in brief: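 SiHa cells treated 9 h; chromatin immunoprecipitated overnight at 4 °C with anti-NM23-H2 (3 μg), rabbit IgG control; c-MYC promoter fragment PCR-amplified, gel bands normalized to input, untreated set 100%; three repeats.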
# [2] = Antiproliferative activity against mouse primary mesangial cells at 0.5 to 2 uM up to 100 hrs by real-time cellular activity assay; assay type: cell-based; conditions: primary mesangial cell
# Method in brief: (§1)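 Impedance-based real-time cell analysis at 37 °C, 5% CO2: 100 μL of 20 000 cells/mL added over medium background, settled 20 min, dosed after 24 h; read every 2 min for 2 h, then every 15 min to end; three repeats.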
# [3] = tested on: SiHa; test: Antiproliferative activity against human SiHa cells after 48 hrs by MTT assay; assay type: functional, cell-based
# [4] = tested on: SiHa; test: Induction of apoptosis in human SiHa cells assessed as necrotic cells at 1 uM after 48 hrs by Annexin V-FITC/propidium iodide based flow cytometric analysis (reference value: 0.3%); assay type: functional
# [5] = biological target: Nucleoside diphosphate kinase B (Homo sapiens, UniProt P22392, H118F); test: Binding affinity to NM23-H2 H118F mutant (unknown origin) by SPR analysis
# [6] = Antiproliferative activity against mouse primary mesangial cells at 4 uM up to 100 hrs by real-time cellular activity assay; assay type: cell-based; conditions: primary mesangial cell; method in brief: as §1
# [7] = tested on: SiHa; test: Cell cycle arrest in human SiHa cells assessed as accumulation at G2/M phase at 2 uM after 6 hrs by propidium iodide staining based flow cytometry (reference value: 39 %); assay type: functional
# Method in brief: (§2)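 SiHa cells (2.0 × 10^5 per well) plated 24 h, then exposed to 2 μM compound or left untreated for 3, 6, 9, 12, 24, 36 or 48 h. Cells washed in PBS, fixed overnight in ice-cold 70% ethanol, treated with 20 μg/mL RNase A for 30 min at 37 °C, stained with PI, and read by flow cytometry at 488 nm. Phase percentages compared with untreated control; at least three experiments.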
# [8] = tested on: SiHa; test: Cell cycle arrest in human SiHa cells assessed as accumulation at G2/M phase at 2 uM after 48 hrs by propidium iodide staining based flow cytometry (reference value: 39 %); assay type: functional; method in brief: as §2
# [9] = tested on: SiHa; test: Down regulation of CDK6 expression in human SiHa cells at 0.5 to 2 uM after 24 to 48 hrs by Western blot analysis; assay type: functional, cell-based
# Method in brief: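 SiHa cells (2.0 × 10^5) treated with compound at various concentrations for 24 or 48 h, then lysed at 4 °C. Protein measured by BCA; 30 μg run on 10% SDS-PAGE and transferred to nitrocellulose. Membranes blocked in 5% milk, probed with primary antibodies overnight at 4 °C, then HRP secondary for 2 h, and detected by chemiluminescence. Bands quantified by densitometry; at least three experiments.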
# [10] = tested on: SiHa; test: Cell cycle arrest in human SiHa cells assessed as accumulation at sub-G1 phase at 2 uM after 48 hrs by propidium iodide staining based flow cytometry relative to control; assay type: functional; method in brief: as §2
# [11] = tested on: Mus musculus; test: Toxicity in BALB/C nude mouse xenografted with human SiHa cells assessed as discomfort at 2.5 to 5 mg/kg, ip administered daily after 3 weeks; assay type: organism-based; conditions: in vivo, 504 h
# Method in brief: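 SiHa cells implanted in the right armpit of BALB/c nu/nu mice. At approximately 50 mm3, mice randomized (n = 8/group) to vehicle, compound 2.5 or 5.0 mg/kg, or doxorubicin 1.0 mg/kg, given ip daily for 3 weeks. Body weight and signs of pain, distress or discomfort monitored; tumors excised and weighed. Data given as mean ± SEM, t test against vehicle.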
# [12] = tested on: SiHa; test: Cell cycle arrest in human SiHa cells assessed as accumulation at S phase at 2 uM after 36 hrs by propidium iodide staining based flow cytometry (reference value: 13 %); assay type: functional; method in brief: as §2
# [13] = tested on: SiHa; test: Antitumor activity against human SiHa cells xenografted in BALB/C nude mouse assessed as tumor weight at 5 mg/kg, ip administered daily after 3 weeks (reference value: 511.6 mg); assay type: functional
# [14] = tested on: SiHa; test: Cell cycle arrest in human SiHa cells assessed as accumulation at sub-G1 phase at 2 uM after 36 hrs by propidium iodide staining based flow cytometry relative to control; assay type: functional; method in brief: as §2
# [15] = Induction of apoptosis in mouse primary mesangial cells at 0.5 to 2 uM after 48 hrs by Annexin V-FITC/propidium iodide based flow cytometric analysis; conditions: primary mesangial cell
# Method in brief: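 Primary cultured mouse mesangial cells treated at the same concentrations as SiHa cells. Stained with annexin V-FITC and PI and analysed by flow cytometry.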
# [16] = tested on: SiHa; test: Cell cycle arrest in human SiHa cells assessed as accumulation at G0/G1 phase at 2 uM after 9 hrs by propidium iodide staining based flow cytometry (reference value: 48 %); assay type: functional
# Method in brief: (§3)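 SiHa cells plated 24 h, treated at 2 μM for 3–48 h; fixed in ice-cold 70% ethanol overnight, RNase A 20 μg/mL 37 °C 30 min, PI-stained, flow cytometry at 488 nm; phase percentages quantified; at least three experiments.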
# [17] = biological target: Nucleoside diphosphate kinase B (Homo sapiens, UniProt P22392, D54A); test: Binding affinity to NM23-H2 D54A mutant (unknown origin) by SPR analysis
# [18] = Anticlonogenic activity against mouse primary mesangial cells at 0.03125 to 0.5 uM after 14 days by crystal violet staining based assay; assay type: ADME; conditions: primary mesangial cell, 336 h
# Method in brief: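 Colony formation: SiHa cells and primary cultured mouse mesangial cells exposed to 0.5, 0.25, 0.125, 0.0625 and 0.03125 μM for 14 days, DMSO as negative control; three repeats.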
# [19] = Binding affinity to biotin-labeled 18-mer duplex DNA hairpin (unknown origin) at 40 uM after 30 mins by SPR analysis
# [20] = tested on: SiHa; test: Cell cycle arrest in human SiHa cells assessed as accumulation at S phase at 2 uM after 6 hrs by propidium iodide staining based flow cytometry (reference value: 13 %); assay type: functional; method in brief: as §2
# [21] = tested on: SiHa; test: Cell cycle arrest in human SiHa cells assessed as accumulation at S phase at 2 uM after 48 hrs by propidium iodide staining based flow cytometry (reference value: 13 %); assay type: functional; method in brief: as §2
# [22] = tested on: SiHa; test: Cell cycle arrest in human SiHa cells assessed as accumulation at G2/M phase at 2 uM after 24 hrs by propidium iodide staining based flow cytometry (reference value: 39 %); assay type: functional; method in brief: as §3
# [23] = biological target: T1, Nucleoside diphosphate kinase B; test: Binding affinity to NM23-H2 (unknown origin) assessed as reduction in protein interaction with Pu22 c-myc G-quadruplex DNA after 1 hr by EMSA
# [24] = tested on: SiHa; test: Cell cycle arrest in human SiHa cells assessed as accumulation at S phase at 2 uM after 3 hrs by propidium iodide staining based flow cytometry (reference value: 13%); assay type: functional; method in brief: as §2
# [25] = tested on: SiHa; test: Cell cycle arrest in human SiHa cells assessed as accumulation at sub-G1 phase at 2 uM after 12 hrs by propidium iodide staining based flow cytometry relative to control; assay type: functional; method in brief: as §2
# [26] = tested on: SiHa; test: Cell cycle arrest in human SiHa cells assessed as accumulation at S phase at 2 uM after 9 hrs by propidium iodide staining based flow cytometry (reference value: 13 %); assay type: functional; method in brief: as §2
# [27] = tested on: SiHa; test: Antitumor activity against human SiHa cells xenografted in BALB/C nude mouse assessed as tumor growth inhibition at 5 mg/kg, ip administered daily after 3 weeks relative to control; assay type: functional; conditions: 504 h, read-out: TGI
# T1 sequence (P22392 whole entry, the tested form may be a part): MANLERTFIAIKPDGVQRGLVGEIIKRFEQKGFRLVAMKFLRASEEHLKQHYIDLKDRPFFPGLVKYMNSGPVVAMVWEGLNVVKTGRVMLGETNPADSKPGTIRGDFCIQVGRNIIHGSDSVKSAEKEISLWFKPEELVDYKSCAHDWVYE
# Nucleoside diphosphate kinase B (Homo sapiens, UniProt P22392, D54A), sequence (P22392 whole entry D54A): as the sequence (P22392 whole entry, the tested form may be a part) above, with D54A counted along it
# Nucleoside diphosphate kinase B (Homo sapiens, UniProt P22392, H118F), sequence (P22392 whole entry H118F): as the sequence (P22392 whole entry, the tested form may be a part) above, with H118F counted along it
smiles,measurement,setting,value
CN(C)CCCNc1cc2nc3n(c(=O)c2cc1F)CC/C3=C\c1ccc(OCc2ccccc2)cc1O,Activity,[1],Dose-dependent effect
same,Activity,[2],Non-Toxic
same,IC50,[3],1.78 µM
same,Activity,[4],1.3%
same,Kd,[5],47 µM
same,Activity,[6],Toxic
same,Activity,[7],26%
same,Activity,[8],0%
same,Activity,[9],Active
same,Activity,[10],100%
same,Activity,[11],Non-Toxic
same,Activity,[12],0%
same,Activity,[13],180.1 mg
same,Activity,[14],99%
same,Activity,[15],Non-Toxic
same,Activity,[16],67%
same,Kd,[17],18.4 µM
same,Activity,[18],Non-Toxic
same,Activity,[19],inactive
same,Activity,[20],12%
same,Activity,[21],0%
same,Activity,[22],8%
same,Activity,[23],Dose-dependent effect
same,Activity,[24],11%
same,Activity,[25],8%
same,Activity,[26],12%
same,inhibition in vivo at 5 mg/kg,[27],64.8%
